In ChEMBL document CHEMBL4364301 (Eur J Med Chem, 2019):

Key:
Format in all cases: functional
LNCaP [1] = experiment: Antiproliferative activity against human LNCAP cells assessed as T/C value at 1 x 10^-2 uM incubated for 96 hrs by propidium iodide based 2D monolayer assay
Outline: (§1)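 Cells were kept in RPMI 1640 with 25 mM HEPES, 10% FCS and gentamicin at 37 °C under 5% CO2, and plated at 4,000-20,000 cells/well. After 24 h recovery, compound in medium or medium alone (control wells) was added at 10 half-log concentrations from 0.0032 to 100 µM, in triplicate, with at most 0.3% DMSO. After 96 h, wells were PBS-washed, stained with 7 µg/ml PI and 0.1% Triton X-100, and fluorescence read at 530/620 nm. IC50 came from a 4-parameter fit, geometric mean.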

CWR22R [2] = experiment: Antiproliferative activity against human 22Rv1 cells assessed as T/C value at 1 x 10^-1 uM incubated for 96 hrs by propidium iodide based 2D monolayer assay; outline: as §1
VCaP [3] = experiment: Antiproliferative activity against human VCaP cells assessed as T/C value at 1 uM incubated for 96 hrs by propidium iodide based 2D monolayer assay; outline: as §1
LNCaP [4] = experiment: Antiproliferative activity against human LNCAP cells assessed as T/C value at 1 x 10^-1 uM incubated for 96 hrs by propidium iodide based 2D monolayer assay; outline: as §1
DU-145 [5] = experiment: Antiproliferative activity against human DU145 cells assessed as T/C value at 3.2 uM incubated for 96 hrs by propidium iodide based 2D monolayer assay; outline: as §1
CWR22R [6] = experiment: Antiproliferative activity against human 22Rv1 cells assessed as T/C value at 3.2 x 10^-2 uM incubated for 96 hrs by propidium iodide based 2D monolayer assay; outline: as §1
DU-145 [7] = experiment: Antiproliferative activity against human DU145 cells assessed as T/C value at 1 x 10^-2 uM incubated for 96 hrs by propidium iodide based 2D monolayer assay
Outline: (§2)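 After 24 h recovery, compound in medium or medium alone (control wells) was added at 10 half-log concentrations from 0.0032 to 100 µM, in triplicate, with at most 0.3% DMSO. After 96 h, wells were PBS-washed, stained with 7 µg/ml PI and 0.1% Triton X-100, and fluorescence read at 530/620 nm. IC50 came from a 4-parameter fit, geometric mean.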

LNCaP [8] = experiment: Antiproliferative activity against human LNCAP cells assessed as T/C value at 1 x 10^1 uM incubated for 96 hrs by propidium iodide based 2D monolayer assay; outline: as §1
LNCaP [9] = experiment: Antiproliferative activity against human LNCAP cells assessed as T/C value at 3.2 x 10^-2 uM incubated for 96 hrs by propidium iodide based 2D monolayer assay; outline: as §1
CWR22R [10] = experiment: Antiproliferative activity against human 22Rv1 cells assessed as T/C value at 3.2 x 10^1 uM incubated for 96 hrs by propidium iodide based 2D monolayer assay; outline: as §1
VCaP [11] = experiment: Antiproliferative activity against human VCaP cells assessed as T/C value at 3.2 x 10^-2 uM incubated for 96 hrs by propidium iodide based 2D monolayer assay
Outline: (§3)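 VCaP cells in RPMI 1640 with 10% FCS at 37 °C, 5% CO2, seeded 4,000–20,000 cells/well and left 24 h before dosing. Compounds from DMSO stocks were diluted in half-log steps in medium, 10 concentrations 0.0032–100 μM, triplicate wells, max 0.3% DMSO. After 96 h, cells were washed, stained with 7 μg/ml propidium iodide plus 0.1% Triton X-100 for 1–2 h at room temperature, and fluorescence read at ex 530/em 620 nm.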

VCaP [12] = experiment: Antiproliferative activity against human VCaP cells assessed as T/C value at 1 x 10^2 uM incubated for 96 hrs by propidium iodide based 2D monolayer assay; outline: as §1
DU-145 [13] = experiment: Antiproliferative activity against human DU145 cells assessed as T/C value at 3.2 x 10^-3 uM incubated for 96 hrs by propidium iodide based 2D monolayer assay; outline: as §2
LNCaP [14] = experiment: Antiproliferative activity against human LNCAP cells assessed as T/C value at 3.2 uM incubated for 96 hrs by propidium iodide based 2D monolayer assay; outline: as §1
CWR22R [15] = experiment: Antiproliferative activity against human 22Rv1 cells assessed as T/C value at 1 x 10^2 uM incubated for 96 hrs by propidium iodide based 2D monolayer assay; outline: as §1
DU-145 [16] = experiment: Antiproliferative activity against human DU145 cells assessed as T/C value at 3.2 x 10^1 uM incubated for 96 hrs by propidium iodide based 2D monolayer assay; outline: as §1
DU-145 [17] = experiment: Antiproliferative activity against human DU145 cells assessed as T/C value at 1 x 10^2 uM incubated for 96 hrs by propidium iodide based 2D monolayer assay; outline: as §1
CWR22R [18] = experiment: Antiproliferative activity against human 22Rv1 cells assessed as T/C value at 3.2 x 10^-3 uM incubated for 96 hrs by propidium iodide based 2D monolayer assay; outline: as §1
DU-145 [19] = experiment: Antiproliferative activity against human DU145 cells assessed as T/C value at 1 x 10^-1 uM incubated for 96 hrs by propidium iodide based 2D monolayer assay; outline: as §2
DU-145 [20] = experiment: Antiproliferative activity against human DU145 cells assessed as T/C value at 3.2 x 10^-2 uM incubated for 96 hrs by propidium iodide based 2D monolayer assay; outline: as §2
LNCaP [21] = experiment: Antiproliferative activity against human LNCAP cells assessed as T/C value at 3.2 x 10^-3 uM incubated for 96 hrs by propidium iodide based 2D monolayer assay; outline: as §1
VCaP [22] = experiment: Antiproliferative activity against human VCaP cells assessed as T/C value at 3.2 x 10^-1 uM incubated for 96 hrs by propidium iodide based 2D monolayer assay; outline: as §3
CWR22R [23] = experiment: Antiproliferative activity against human 22Rv1 cells assessed as T/C value at 1 x 10^-2 uM incubated for 96 hrs by propidium iodide based 2D monolayer assay; outline: as §1
CWR22R [24] = experiment: Antiproliferative activity against human 22Rv1 cells assessed as T/C value at 1 uM incubated for 96 hrs by propidium iodide based 2D monolayer assay; outline: as §1
CWR22R [25] = experiment: Antiproliferative activity against human 22Rv1 cells assessed as reduction in cell growth incubated for 96 hrs by propidium iodide based 2D monolayer assay; conditions: 22Rv1, 96 h; outline: as §2
LNCaP [26] = experiment: Antiproliferative activity against human LNCAP cells assessed as T/C value at 1 uM incubated for 96 hrs by propidium iodide based 2D monolayer assay; outline: as §1
VCaP [27] = experiment: Antiproliferative activity against human VCaP cells assessed as T/C value at 3.2 uM incubated for 96 hrs by propidium iodide based 2D monolayer assay; outline: as §1
VCaP [28] = experiment: Antiproliferative activity against human VCaP cells assessed as T/C value at 1 x 10^1 uM incubated for 96 hrs by propidium iodide based 2D monolayer assay; outline: as §1
VCaP [29] = experiment: Antiproliferative activity against human VCaP cells assessed as reduction in cell growth incubated for 96 hrs by propidium iodide based 2D monolayer assay; outline: as §3
LNCaP [30] = experiment: Antiproliferative activity against human LNCAP cells assessed as reduction in cell growth incubated for 96 hrs by propidium iodide based 2D monolayer assay; outline: as §2
LNCaP [31] = experiment: Antiproliferative activity against human LNCAP cells assessed as T/C value at 3.2 x 10^-1 uM incubated for 96 hrs by propidium iodide based 2D monolayer assay; outline: as §1
LNCaP [32] = experiment: Antiproliferative activity against human LNCAP cells assessed as T/C value at 3.2 x 10^1 uM incubated for 96 hrs by propidium iodide based 2D monolayer assay; outline: as §1

Compound	T/C (LNCaP [1]) [%]	T/C (CWR22R [2]) [%]	T/C (VCaP [3]) [%]	T/C (LNCaP [4]) [%]	T/C (DU-145 [5]) [%]	T/C (CWR22R [6]) [%]	T/C (DU-145 [7]) [%]	T/C (LNCaP [8]) [%]	T/C (LNCaP [9]) [%]	T/C (CWR22R [10]) [%]	T/C (VCaP [11]) [%]	T/C (VCaP [12]) [%]	T/C (DU-145 [13]) [%]	T/C (LNCaP [14]) [%]	T/C (CWR22R [15]) [%]	T/C (DU-145 [16]) [%]	T/C (DU-145 [17]) [%]	T/C (CWR22R [18]) [%]	T/C (DU-145 [19]) [%]	T/C (DU-145 [20]) [%]	also measured
CC(O)(COc1ccc(C(F)(F)C(F)(F)F)cc1)C(=O)Nc1cc(C(F)(F)F)cc(C(F)(F)F)c1 (racemic)	94	107	94	96	108	115	108	9	87	5	90	2	101	25	3	3	-1	106	113	108	T/C (LNCaP [21]): 91%; T/C (VCaP [22]): 99%; T/C (CWR22R [23]): 109%; T/C (CWR22R [24]): 107%; IC50 (CWR22R [25]): 2.5 µM; IC70 (CWR22R [25]): 3.11 µM; T/C (LNCaP [26]): 93%; T/C (VCaP [27]): 45%; T/C (VCaP [28]): 19%; IC50 (VCaP [29]): 3 µM; IC70 (VCaP [29]): 4.16 µM; IC50 (LNCaP [30]): 2.7 µM; IC70 (LNCaP [30]): 3.04 µM; T/C (LNCaP [31]): 93%; T/C (LNCaP [32]): 2%
CC(O)(COc1cccc(S(F)(F)(F)(F)F)c1)C(=O)Nc1cc(C(F)(F)F)cc(C(F)(F)F)c1 (racemic)	89	99	88	98	105	109	101	2	83	2	90	6	104	18	2	3	0	107	119	105	T/C (LNCaP [21]): 88%; T/C (VCaP [22]): 92%; T/C (CWR22R [23]): 105%; T/C (CWR22R [24]): 94%; IC50 (CWR22R [25]): 2.3 µM; IC70 (CWR22R [25]): 3.17 µM; T/C (LNCaP [26]): 93%; T/C (VCaP [27]): 34%; T/C (VCaP [28]): 32%; IC50 (VCaP [29]): 2.7 µM; IC70 (VCaP [29]): 5.41 µM; IC50 (LNCaP [30]): 3 µM; IC70 (LNCaP [30]): 3.1 µM; T/C (LNCaP [31]): 83%; T/C (LNCaP [32]): 1%
CC(O)(COc1ccc(S(F)(F)(F)(F)F)cc1)C(=O)Nc1cc(C(F)(F)F)cc(C(F)(F)F)c1 (racemic)	92	106	98	100	104	105	104	8	99	7	96	6	103	15	4	6	1	102	109	106	T/C (LNCaP [21]): 92%; T/C (VCaP [22]): 91%; T/C (CWR22R [23]): 106%; T/C (CWR22R [24]): 109%; IC50 (CWR22R [25]): 3.2 µM; IC70 (CWR22R [25]): 4.07 µM; T/C (LNCaP [26]): 89%; T/C (VCaP [27]): 30%; T/C (VCaP [28]): 21%; IC50 (VCaP [29]): 2.4 µM; IC70 (VCaP [29]): 3.22 µM; IC50 (LNCaP [30]): 1.9 µM; IC70 (LNCaP [30]): 2.45 µM; T/C (LNCaP [31]): 97%; T/C (LNCaP [32]): 2%
CC(O)(COc1cc(C(F)(F)F)cc(C(F)(F)F)c1)C(=O)Nc1cccc(S(F)(F)(F)(F)F)c1 (racemic)	96	106	94	76	115	110	104	2	74	4	87	7	107	17	2	5	0	104	114	114	T/C (LNCaP [21]): 89%; T/C (VCaP [22]): 91%; T/C (CWR22R [23]): 105%; T/C (CWR22R [24]): 102%; IC50 (CWR22R [25]): 6.5 µM; IC70 (CWR22R [25]): 7.75 µM; T/C (LNCaP [26]): 101%; T/C (VCaP [27]): 33%; T/C (VCaP [28]): 37%; IC50 (VCaP [29]): 2.8 µM; IC70 (VCaP [29]): 3.24 µM; IC50 (LNCaP [30]): 2.8 µM; IC70 (LNCaP [30]): 3 µM; T/C (LNCaP [31]): 67%; T/C (LNCaP [32]): 1%
